Three compounds from ChEMBL document CHEMBL1123282, “Antiinflammatory activity of substituted 6-hydroxypyrimido[2,1-f]purine-2,4,8(1H,3H,9H)-triones. Atypical nonsteroidal antiinflammatory agents” (J Med Chem, 1986) can be followed below.

Data set [1] in a line: Plasma level data at a dose of 36 mg/kg, iv after 0.5 hr. Particulars: read-out: Plasma level. Further details: dose 36 mg/kg, route intravenous. It counts as ADME, organism-based. In a few lines: (§1)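 Male Lewis rats get a single iv or oral dose of the sodium salt, suspended in 0.4% (w/v) methyl cellulose. Plasma drug levels are measured by HPLC at the timed points and given as mean ± SD, n = 3.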

The nature of data set [2]: Plasma level data at a dose of 36 mg/kg, po after 0.25 hr. The data set is classed as ADME, organism-based. Set-up: dose 36 mg/kg, route oral. Particulars: read-out: Plasma level. In a few lines:
as §1

Data set [3] has as its system Rattus norvegicus. The data set is described as follows: Compound was tested for intestinal Ulcerogenic effect in rats, activity expressed as lesion score at a dose of 300 mg/kg. It counts as functional. The method in brief: (§2)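 Normal fed rats were gavaged once daily for three consecutive days at 10–300 mg/kg and killed 24 h after the last dose. Intestines were examined for ulcers, recording incidence per group of 8 and a lesion score (±SE).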

A short description of data set [4]: Plasma level data at a dose of 36 mg/kg, po after 0.5 hr. It counts as ADME, organism-based. Set-up: dose 36 mg/kg, route oral. The conditions noted are these: read-out: Plasma level. In a few lines: as §1
Data set [5] is described as follows: Plasma level data at a dose of 36 mg/kg, po after 2 hr. Set-up: dose 36 mg/kg, route oral. Particulars: read-out: Plasma level. It counts as ADME, organism-based. The method in brief: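 Male Lewis rats given a single po dose of the sodium salt suspended in 0.4% (w/v) methyl cellulose. Plasma drug levels measured by HPLC at set times up to 12 h; values are mean ± SD, n = 3.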

Data set [6] has as its system Rattus norvegicus. The data set is described as follows: Compound was tested for intestinal Ulcerogenic effect in rats, activity expressed as ulcer incidence at a dose of 300 mg/kg. The data set is classed as functional. In a few lines:
as §2

Data set [7] is filed under the species Rattus norvegicus. The data set is described as follows: Delayed Type hypersensitivity (DTH) is measured by increase in ear thickness 24 hours after antigen injection into pinna (10E-3). It counts as functional.
A short description of data set [8]: Plasma level data at a dose of 36 mg/kg, iv after 0.25 hr. Set-up: dose 36 mg/kg, route intravenous. The data set is classed as ADME, organism-based. The conditions noted are these: read-out: Plasma level. The method in brief: as §1
Data set [9] has as its system Rattus norvegicus. The data set is described as follows: Compound was tested for intestinal ulcerogenic effect in rats at a dose of 300 mg/kg. The data set is classed as functional. The method in brief: as §2
Data set [10] deals with Rattus norvegicus. The data set can be described thus: Compound was tested for gastric ulcerogenic effect in rats, activity expressed as lesion length at a dose of 100 mg/kg.
Data set [11] has as its system Rattus norvegicus. The data set can be described thus: Compound was tested for intestinal ulcerogenic effect in rats, activity expressed as ulcer incidence at a dose of 100 mg/kg. It counts as functional. The method in brief:
as §2

For data set [12], the system named is Rattus norvegicus. The data set is described as follows: Compound was tested for intestinal ulcerogenic effect in rats, activity expressed as ulcer incidence at a dose of 10 mg/kg. It counts as functional. In a few lines:
as §2

Data set [13] relates to Rattus norvegicus. The data set can be described thus: Compound was tested for gastric ulcerogenic effect in rats, activity expressed as lesion length at a dose of 30 mg/kg.
The subject of data set [14] is Rattus norvegicus. The data set can be described thus: Compound was tested for intestinal ulcerogenic effect in rats, activity expressed as lesion score at a dose of 30 mg/kg. It counts as functional. The method in brief:
as §2

Data set [15] has as its system Rattus norvegicus. The data set is described as follows: Compound was tested for intestinal ulcerogenic effect in rats, activity expressed as lesion score at a dose of 10 mg/kg. It counts as functional. In a few lines:
as §2

A short description of data set [16]: Plasma level data at a dose of 20 mg/kg, po after 4 hr. The conditions noted are these: read-out: Plasma level. The data set is classed as ADME, organism-based. Set-up: dose 20 mg/kg, route oral. In a few lines:
as §1

Data set [17] is described as follows: Plasma level data at a dose of 20 mg/kg, iv after 0.25 hr. It counts as ADME, organism-based. Further details: dose 20 mg/kg, route intravenous. The conditions noted are these: read-out: Plasma level. In a few lines:
as §1

The nature of data set [18]: Plasma level data at a dose of 20 mg/kg, po after 12 hr. It counts as ADME, organism-based. Set-up: dose 20 mg/kg, route oral. Particulars: read-out: Plasma level. The method in brief: as §1
Data set [19] is described as follows: Plasma level data at a dose of 20mg/kg, po after 0.5 hr. The data set is classed as ADME, organism-based. The conditions noted are these: read-out: Plasma level. In a few lines:
as §1

Take `CCCc1c(O)n(Cc2ccc(F)cc2)c2nc3c(c(=O)n(C)c(=O)n3C)n2c1=O`: the concentration at 0.5 h in data set [1] was determined as 107000 ng/mL; in data set [4] it was 45100 ng/mL. In addition, the concentration at 0.25 h was determined as 20000 ng/mL in data set [2] and 140000 ng/mL in data set [8]. For the same compound, in the data set with Rattus norvegicus [3], the Lesion score is listed as 0 mm rat-1. Besides, the concentration at 2 h in data set [5] was 66100 ng/mL. Further, the Ulcer incidence in the data set with Rattus norvegicus [6] came out at 0 number/group. In addition, in the data set listed under Rattus norvegicus [7], the DTH is 34.1 10e-3mm.
For `CC(C)=CCc1c(O)n(Cc2ccc(F)cc2)c2nc3c(c(=O)n(C)c(=O)n3C)n2c1=O`, the Ulcer incidence with Rattus norvegicus [9] came to 2 number/group; in the data set with Rattus norvegicus [11] it was 0 number/group; with Rattus norvegicus [12] it was 0 number/group. Moreover, the Length with Rattus norvegicus [10] and in the data set with Rattus norvegicus [13] was 0.1 mm rat-1 in each case. The Lesion length in the data set on Rattus norvegicus [14] and in the data set on Rattus norvegicus [15] was 0 mm rat-1 throughout.
As to `CC(C)=CCc1c(O)n(Cc2ccccc2)c2nc3c(c(=O)n(C)c(=O)n3C)n2c1=O`, the concentration at 4 h in data set [16] came out at 39000 ng/mL. Also, the concentration at 0.25 h in data set [17] worked out at 95100 ng/mL. Further, the concentration at 12 h in data set [18] worked out at 26700 ng/mL. Moreover, the concentration at 0.5 h in data set [19] was 10800 ng/mL.
